{
  "source": "ChEMBL document CHEMBL1124737",
  "about": "“Synthesis and alpha 2-adrenoceptor effects of substituted catecholimidazoline and catecholimidazole analogues in human platelets” (J Med Chem, 1990)",
  "key": {"[1]": {"organism": "Homo sapiens", "assay": "Inhibition potency against primary wave responses to epinephrine", "format": "functional, organism-based", "settings": "read-out: pA2 (converted)"}, "[2]": {"organism": "Homo sapiens", "assay": "Log concentration that produces maximum response against epinephrine-induced platelet aggregation", "format": "functional, organism-based"}, "[3]": {"organism": "Homo sapiens", "assay": "Inhibition of AA+phentolamine by the compound in response of AGG", "format": "functional, organism-based", "method_in_brief": "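Citrated platelet-rich plasma from medication-free human volunteers was read by Born turbidometric aggregometry. Phentolamine (1 μM) was added 1 min before the drug and 2 min before arachidonic acid, used at the minimum concentration giving maximal aggregation. IC50 was taken from the maximal change in light transmittance after 4 min, read from percent inhibition versus log concentration plots. Data are from 3–5 preparations.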"}, "[4]": {"target": "Serotonin (5-HT) receptor", "assay": "Inhibition of U-46,619 by the compound in response of SEC", "format": "functional, Homo sapiens", "method_in_brief": "(§1)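 Inducer at the minimum concentration giving maximal aggregation; inhibitor added 1 min before it. Dense-granule secretion measured as release of radioactivity. U46619 runs include 1 mM aspirin. IC50 from percent inhibition vs log concentration; 3–5 preparations.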"}, "[5]": {"organism": "Homo sapiens", "assay": "Inhibition of U-46,619 by the compound in response of AGG", "format": "functional, organism-based", "method_in_brief": "(§2)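 Human platelet-rich plasma from medication-free volunteers, citrate anticoagulated (9:1). Inducer at the minimum concentration giving maximal aggregation. Inhibitor added 1 min before inducer. Turbidometric (Born) aggregation read as the maximal change in light-transmittance amplitude after 4 min. U46619 runs include 1 mM aspirin. IC50 taken from percent inhibition vs log concentration plots; 3–5 preparations.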"}, "[6]": {"organism": "Homo sapiens", "assay": "Stimulatory activity against serotonin secretion (SEC).", "format": "functional, organism-based"}, "[7]": {"target": "Serotonin (5-HT) receptor", "assay": "Inhibition of U-46,619 + phentolamine by the compound in response of SEC", "format": "functional, Homo sapiens", "method_in_brief": "(§3)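 Phentolamine 1 μM added 1 min before the test drug and 2 min before the inducer (AA or U46619, at minimum maximally effective concentration). Aspirin 1 mM in U46619 runs. Secretion read as radioactivity release. IC50 from percent inhibition vs log concentration; 3–5 preparations.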"}, "[8]": {"organism": "Homo sapiens", "assay": "Inhibition of Arachidonic acid by the compound in response of AGG", "format": "functional, organism-based", "method_in_brief": "as §2"}, "[9]": {"target": "Serotonin (5-HT) receptor", "assay": "Inhibition of Arachidonic acid by the compound in response of SEC", "format": "functional, Homo sapiens", "method_in_brief": "as §1"}, "[10]": {"target": "Serotonin (5-HT) receptor", "assay": "Inhibition of ADP by the compound in response of SEC", "format": "functional, Homo sapiens", "method_in_brief": "as §1"}, "[11]": {"organism": "Homo sapiens", "assay": "Inhibition of U-46,619 + phentolamine by the compound in response of AGG", "format": "functional, organism-based", "method_in_brief": "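Human citrated platelet-rich plasma was incubated with 1 mM aspirin. Phentolamine (1 μM) was added 1 min before the drug and 2 min before U46619, used at the minimal maximally-aggregating concentration. Turbidometric aggregation was followed, and IC50 was based on the maximal transmittance change at 4 min, from percent inhibition versus log concentration plots. Data are from 3–5 preparations.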"}, "[12]": {"organism": "Homo sapiens", "assay": "Inhibition of ADP by the compound in response of AGG", "format": "functional, organism-based", "method_in_brief": "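The drug was added 1 min before ADP, used at the minimum concentration giving maximal aggregation, in citrated human platelet-rich plasma from medication-free donors. Born turbidometric aggregometry was used. IC50 came from the maximal change in light transmittance after 6 min, using percent inhibition versus log concentration plots. Data are from 3–5 preparations.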"}, "[13]": {"target": "Serotonin (5-HT) receptor", "assay": "Inhibition of AA+phentolamine by the compound in response of SEC", "format": "functional, Homo sapiens", "method_in_brief": "as §3"}, "[14]": {"organism": "Homo sapiens", "assay": "Log concentration that produces maximum response against epinephrine-induced platelet aggregation (primary wave AGG)", "format": "functional, organism-based"}, "[15]": {"organism": "Homo sapiens", "assay": "Effective concentration for primary wave aggregation was determined", "format": "functional, organism-based", "method_in_brief": "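Citrated (9:1) platelet-rich plasma from medication-free human donors. Compound given alone to platelets preincubated 1 min with 1 mM aspirin. Born turbidometric aggregation, maximal change in light transmittance amplitude. EC50 taken from individual plots of percent response versus log concentration. Values in parentheses give number of experiments.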"}, "[16]": {"organism": "Homo sapiens", "assay": "Effective concentration for secondary wave aggregation was determined", "format": "functional, organism-based"}, "[17]": {"organism": "Homo sapiens", "assay": "Inhibitory concentration of compound against primary aggregation of induced by R-8", "format": "functional, organism-based"}},
  "data": [
    {"compound": "Oc1ccc(C[C@H]2CNC=N2)cc1O", "values": [
      {"measurement": "Kb", "setting": "[1]", "value": 3.24, "unit": "µM"}
    ]},
    {"compound": "Oc1ccc(C(O)c2ncc[nH]2)cc1O", "note": "(configuration not stated)", "values": [
      {"measurement": "EC50", "setting": "[2]", "value": 38.9, "unit": "µM"}
    ]},
    {"compound": "Cl.Oc1ccc(Cc2ncc[nH]2)cc1O", "values": [
      {"measurement": "IC50", "setting": "[3]", "value": 145, "unit": "µM"},
      {"measurement": "Log IC50", "setting": "[4]", "value": -2.81},
      {"measurement": "IC50", "setting": "[5]", "value": 1620, "unit": "µM"},
      {"measurement": "IC50", "setting": "[6]", "value": 36.3, "unit": "µM"},
      {"measurement": "Log IC50", "setting": "[7]", "value": -3.09},
      {"measurement": "IC50", "setting": "[8]", "value": 661, "unit": "µM"},
      {"measurement": "Log IC50", "setting": "[9]", "value": -3.18},
      {"measurement": "Log IC50", "setting": "[10]", "value": -3.46},
      {"measurement": "IC50", "setting": "[11]", "value": 741, "unit": "µM"},
      {"measurement": "IC50", "setting": "[12]", "value": 263, "unit": "µM"},
      {"measurement": "Log IC50", "setting": "[13]", "value": -3.79}
    ]},
    {"compound": "Oc1ccc(C[C@@H]2CNC=N2)cc1O", "values": [
      {"measurement": "EC50", "setting": "[14]", "value": 5.13, "unit": "µM"},
      {"measurement": "EC50", "setting": "[15]", "value": 5.03, "unit": "µM"},
      {"measurement": "EC50", "setting": "[16]", "value": 4.89, "unit": "µM"}
    ]},
    {"compound": "COC(=O)[C@@H]1[C@H]2C[C@H]3c4[nH]c5ccccc5c4CCN3C[C@@H]2CC[C@@H]1O", "note": "[YOHIMBINE]", "values": [
      {"measurement": "IC50", "setting": "[17]", "value": 1.1, "unit": "µM"}
    ]}
  ]
}
